Source: paper PMC5114172 (Journal of applied toxicology : JAT, 2016)

Legend:
monocyte-depleted PBMCs = assay: Cell viability, trypan blue exclusion; type: cell-based, human; details: for Percent Viable Cells / decrease in viability: MD-PBMCs
[1] = tested on: highly purified human NKs; assay: IL-1β secretion assay; type: cell-based; details: for Interleukin 1 beta secreted: NK
Outline: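 NK cells, MD-PBMCs, PBMCs or granulocytes (1.5 million/mL) or PBMC+granulocytes (0.75 million/mL each), per donor, exposed 24 h, 48 h or 6 days to 0.05–5 μM test compound diluted from DMSO stock, with DMSO controls. Supernatants kept at −70 °C. IL-1β by sandwich ELISA: HRP detection antibody, acid-stopped substrate, A450 against standards. Detection limit 3 pg/mL; triplicates; ANOVA then t test versus control, p<0.05.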

CCC[CH2][Sn][CH2]CCC [DBT, Dibutyltin]
average decrease in viability (monocyte-depleted PBMCs; MD-PBMC, 24 h, 5 μM DBT): 15%
Percent Viable Cells (monocyte-depleted PBMCs; 24 h, 0.05 μM DBT): 98±2%
Percent Viable Cells (monocyte-depleted PBMCs; 24 h, 0.1 μM DBT): 98±1%
Percent Viable Cells (monocyte-depleted PBMCs; 24 h, 0.25 μM DBT): 97±1%
Percent Viable Cells (monocyte-depleted PBMCs; 24 h, 0.5 μM DBT): 91±8%
Percent Viable Cells (monocyte-depleted PBMCs; 24 h, 1 μM DBT): 92±4%
Percent Viable Cells (monocyte-depleted PBMCs; 24 h, 2.5 μM DBT): 74±15 %
Percent Viable Cells (monocyte-depleted PBMCs; 24 h, 5 μM DBT): 80±9 %
decrease in viability (monocyte-depleted PBMCs; 24 h, 2.5 and 5 μM DBT): 15%
Percent Viable Cells (monocyte-depleted PBMCs; 48 h, 0.05 μM DBT): 96±2%
Percent Viable Cells (monocyte-depleted PBMCs; 48 h, 0.1 μM DBT): 97±1 %
Percent Viable Cells (monocyte-depleted PBMCs; 48 h, 0.25 μM DBT): 96±2%
Percent Viable Cells (monocyte-depleted PBMCs; 48 h, 0.5 μM DBT): 94±3%
Percent Viable Cells (monocyte-depleted PBMCs; 48 h, 1 μM DBT): 80±11 %
Percent Viable Cells (monocyte-depleted PBMCs; 48 h, 2.5 μM DBT): 56±20 %
decrease in viability (monocyte-depleted PBMCs; 48 h, 2.5 μM DBT): 38%
Percent Viable Cells (monocyte-depleted PBMCs; 48 h, 5 μM DBT): 55±10 %
decrease in viability (monocyte-depleted PBMCs; 48 h, 5 μM DBT): 35%
Percent Viable Cells (monocyte-depleted PBMCs; 6 day, 0.05 μM DBT): 89±8%
Percent Viable Cells (monocyte-depleted PBMCs; 6 day, 0.1 μM DBT): 86±7%
Percent Viable Cells (monocyte-depleted PBMCs; 6 day, 0.25 μM DBT): 81±13%
Percent Viable Cells (monocyte-depleted PBMCs; 6 day, 0.5 μM DBT): 67±13 %
Percent Viable Cells (monocyte-depleted PBMCs; 6 day, 1 μM DBT): 52±11 %
Percent Viable Cells (monocyte-depleted PBMCs; 6 day, 2.5 μM DBT): 47±9 %
Percent Viable Cells (monocyte-depleted PBMCs; 6 day, 5 μM DBT): 52±8 %
average of the maximum fold increase in IL-β secretion ([1]; NK cells, 24 h, across donors): 3.5 fold
fold increase in IL-1β secretion ([1]; NK cells, donor KB169, 0.05 μM (50 nM) DBT): 7.9 fold
fold increase in IL-1β secretion ([1]; NK cells, donor KB169, 0.1 μM (100 nM) DBT): 6.0 fold
Interleukin 1 beta secreted ([1]; donor KB130, 24 h, 0.05 μM DBT): 386 ± 41 pg/mL
Interleukin 1 beta secreted ([1]; donor KB130, 24 h, 0.1 μM DBT): 116 ± 27 pg/mL
Interleukin 1 beta secreted ([1]; donor KB130, 24 h, 0.25 μM DBT): 17 ± 20 pg/mL
Interleukin 1 beta secreted ([1]; donor KB130, 48 h, 0.05 μM DBT): 1372 ± 481 pg/mL
Interleukin 1 beta secreted ([1]; donor KB130, 48 h, 0.1 μM DBT): 298 ± 65 pg/mL
Interleukin 1 beta secreted ([1]; donor KB130, 48 h, 0.25 μM DBT): 139 ± 46 pg/mL
Interleukin 1 beta secreted ([1]; donor KB130, 6 day, 0.05 μM DBT): 782 ± 35 pg/mL
Interleukin 1 beta secreted ([1]; donor KB130, 6 day, 0.1 μM DBT): 550 ± 21 pg/mL
Interleukin 1 beta secreted ([1]; donor KB130, 6 day, 0.25 μM DBT): 142 ± 27 pg/mL
Interleukin 1 beta secreted ([1]; donor KB130, 6 day, 0.5 μM DBT): 46 ± 53 pg/mL
Interleukin 1 beta secreted ([1]; donor KB155, 24 h, 0.05 μM DBT): 2965 ± 1004 pg/mL
Interleukin 1 beta secreted ([1]; donor KB155, 24 h, 0.1 μM DBT): 2771 ± 70 pg/mL
Interleukin 1 beta secreted ([1]; donor KB155, 24 h, 0.25 μM DBT): 779 ± 25 pg/mL
Interleukin 1 beta secreted ([1]; donor KB155, 24 h, 0.5 μM DBT): 28 ± 23 pg/mL
Interleukin 1 beta secreted ([1]; donor KB155, 48 h, 0.05 μM DBT): 5235 ± 531 pg/mL
Interleukin 1 beta secreted ([1]; donor KB155, 48 h, 0.1 μM DBT): 4588 ± 130 pg/mL
Interleukin 1 beta secreted ([1]; donor KB155, 48 h, 0.25 μM DBT): 1598 ± 450 pg/mL
Interleukin 1 beta secreted ([1]; donor KB155, 48 h, 0.5 μM DBT): 130 ± 39 pg/mL
Interleukin 1 beta secreted ([1]; donor KB155, 6 day, 0.05 μM DBT): 1625 ± 164 pg/mL
Interleukin 1 beta secreted ([1]; donor KB155, 6 day, 0.1 μM DBT): 1572 ± 245 pg/mL
Interleukin 1 beta secreted ([1]; donor KB155, 6 day, 0.25 μM DBT): 960 ± 152 pg/mL
Interleukin 1 beta secreted ([1]; donor KB155, 6 day, 0.5 μM DBT): 138 ± 43 pg/mL
Interleukin 1 beta secreted ([1]; donor KB169, 24 h, 0.05 μM DBT): 1551 ± 25 pg/mL
Interleukin 1 beta secreted ([1]; donor KB169, 24 h, 0.1 μM DBT): 1173 ± 69 pg/mL
Interleukin 1 beta secreted ([1]; donor KB169, 24 h, 0.25 μM DBT): 796 ± 137 pg/mL
Interleukin 1 beta secreted ([1]; donor KB169, 24 h, 0.5 μM DBT): 114 ± 21 pg/mL
Interleukin 1 beta secreted ([1]; donor KB169, 48 h, 0.05 μM DBT): 341 ± 10 pg/mL
Interleukin 1 beta secreted ([1]; donor KB169, 48 h, 0.1 μM DBT): 367 ± 53 pg/mL
Interleukin 1 beta secreted ([1]; donor KB169, 48 h, 0.25 μM DBT): 262 ± 14 pg/mL
Interleukin 1 beta secreted ([1]; donor KB169, 6 day, 0.05 μM DBT): 453 ± 91 pg/mL
Interleukin 1 beta secreted ([1]; donor KB169, 6 day, 0.1 μM DBT): 602 ± 257 pg/mL
Interleukin 1 beta secreted ([1]; donor KB169, 6 day, 0.25 μM DBT): 511 ± 227 pg/mL
Interleukin 1 beta secreted ([1]; donor KB169, 6 day, 0.5 μM DBT): 157 ± 61 pg/mL
